Results from different studies.
Target: Rho-associated protein kinase 1 (ROCK1, Homo sapiens, UniProt Q13464)

| Compound | assay | conditions | remaining binding [%] |
| --- | --- | --- | --- |
| Cc1c(NC(=O)c2cc(C(N)=O)nc3cc(F)ccc23)c(C(F)(F)F)nn1Cc1ccc(C#N)cc1 | cell-free assay, competition with immobilised ligand | 1 µM | 97 |
| O=C(c1ccc(Nc2ncc(Cl)c(-c3ccc(Cl)s3)n2)cc1)N1CCC(N2CCCC2)CC1 | binding, competition with immobilised ligand | 1 µM | 4.9 |
| CC(C)CC(=O)N1CCc2nc(-c3ccc(Br)cc3)nc(N(C)Cc3ccccc3)c2C1 | cell-free assay, competition with immobilised ligand | 0.1 µM | 78 |
| COc1ncc2cc3ccccc3nc2c1C#N | cell-free assay, competition with immobilised ligand | 5 µM | 84 |
| FC(F)(F)Oc1cccc(-c2cnc3ccc(-c4ccncc4)nn23)c1 | binding, competition with immobilised ligand | 5 µM | 42 |
| COc1cnc(Nc2cccc(S(N)(=O)=O)c2)nc1N1CCN(c2ccccc2)C(=O)C1 | binding, competition with immobilised ligand | 1 µM | 43 |
| Cc1cnc(Nc2ccc(C(=O)N3CCC(N4CCCC4)CC3)cc2)nc1-c1cc2ccccc2s1 | binding, competition with immobilised ligand | 1 µM | 7.7 |
| CS(=O)(=O)N1CCCC(NC(=O)[C@H](CCC2CCCCC2)NC(=O)c2ccc(CNC(=O)c3cnc4ccccn34)cc2)C1 (stereo partly shown) | cell-free assay, competition with immobilised ligand | 0.1 µM | 100 |
| CN(c1nccc(-c2cnn3ncccc23)n1)C1CC1 | binding | 1 µM | 100 |
| O=C(Nc1c[nH]nc1C(=O)NC1CCNCC1)c1cc(F)cc(F)c1 | binding, competition with immobilised ligand | 1 µM | 98 |
| Nc1ncc2c(n1)-c1c([nH]c3ccc(C#CC4CC4)cc13)CCCC2 | binding, competition with immobilised ligand | 1 µM | 100 |
| CCC(=N\O)/C(C)=C/c1ccc(F)cc1 | cell-free assay, competition with immobilised ligand | 1 µM | 100 |
| CN(C)c1ncc(F)c(-c2cnn3ncccc23)n1 | binding | 1 µM | 100 |
| CCN1CCN(Cc2ccc(C(=O)Nc3ccc(C)c(Oc4ccc5c(c4)CC(=O)N5)c3)cc2C(F)(F)F)CC1 | binding, competition with immobilised ligand | 1 µM | 69 |
| N[C@@H]1CCN(c2nccc(-c3cnn4ncccc34)n2)C1 | binding | 1 µM | 94 |
| Cc1c(C(=O)O)cc(-c2ccc(C3CCNCC3)cc2)c2ccc(-c3ccc(C(F)(F)F)cc3)cc12 | binding, competition with immobilised ligand | 1 µM | 100 |
| C[C@@H]1CCN(c2nccc(-c3cnn4ncccc34)n2)C1 | binding | 1 µM | 86 |
| CNC(=O)[C@@H]1CC[C@@H](n2c(-c3ccc4cnccc4c3)nc3ccc(C(=O)NCc4cccc(C(N)=O)c4)cc32)C1 | binding, competition with immobilised ligand | 1 µM | 100 |
| CN(C)c1nccc(-c2cnc3ncccn23)n1 | binding | 1 µM | 74 |
| O=C(NCCCN1CCOCC1)c1ccc(Nc2ncc(Cl)c(-c3ccc(Cl)s3)n2)cc1 | binding, competition with immobilised ligand | 1 µM | 90 |
| c1cnn2ncc(-c3ccnc(N4CCC45COC5)n3)c2c1 | binding | 1 µM | 77 |
| CS(=O)(=O)c1cc(C2(NC(=O)c3cncc4c3cnn4-c3ccc(F)cc3)CC2)ccn1 | cell-free assay, competition with immobilised ligand | 1 µM | 79 |
